The values that follow come from ChEMBL document CHEMBL2346655, “Synthesis and in vitro biological evaluation of 2,6,9-trisubstituted purines targeting multiple cyclin-dependent kinases” (Eur J Med Chem, 2013).

Molecules are shown by their SMILES. Activity calls are given as the source filed them. The rule behind the calls is not given here.

Assay [1] deals with HCT-116. The experiment in a line: Cell cycle arrest in human HCT116 cells assessed as accumulation at G2/M phase at 0.2 uM after 24 hrs by propidium iodide staining-based flow cytometric analysis (reference value: 19.6%). The format is functional. In short, it runs like this: (§1)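 Sub-confluent cells treated at several concentrations for 24 h, then pulsed with 10 μM BrdU for 30 min at 37 °C before harvest. Cells were PBS-washed, fixed in 70% ethanol, denatured in 2 M HCl and neutralized. Stained with fluorescein anti-BrdU and propidium iodide; DNA content read by flow cytometry with 488 nm excitation.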

Assay [2] concerns MCF7. Put plainly: Ratio of roscovitine IC50 to compound IC50 for human MCF7 cells. It counts as functional. The procedure, abridged:
(§2)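 Cytotoxicity IC50s underlying the ratio: cells treated in triplicate with three-fold compound dilutions for 72 h, then Calcein AM added and live-cell fluorescence read at 485/538 nm (ex/em).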

For assay [3], the system named is K562. The experiment in a line: Ratio of roscovitine IC50 to compound IC50 for human K562 cells. It counts as functional. The procedure, abridged: as §2
Assay [4] relates to G-361. Put plainly: Cytotoxicity against human G361 cells assessed as reduction in number of viable cells after 72 hrs by fluorescence assay. It counts as functional, cell-based. The settings on record: G-361, 72 h. The procedure, abridged: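 Three-fold compound dilutions tested in triplicate on cultured cells for 72 h. Viable cells detected by adding Calcein AM and reading fluorescence at 485/538 nm (ex/em).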

The target in assay [5] is Cyclin-dependent kinase 2/cyclin E1 (Homo sapiens, UniProt P24941). Put plainly: Inhibition of CDK2/Cyclin E (unknown origin) expressed in Sf9 cells using histone H1 as substrate.
Assay [6] concerns HCT-116. The experiment in a line: Induction of apoptosis in human HCT116 cells assessed as caspase-3/7 activation up to 25 uM by fluorescence assay. The format is functional, cell-based. In short, it runs like this:
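After 24 h treatment, cells were lysed on ice for 20 min in pH 7.4 HEPES/KCl/EDTA/EGTA/0.2% CHAPS buffer with protease inhibitors and cleared at 10,000 × g for 30 min at 4 °C. Protein was equalized, then incubated for 1 h with 100 μM Ac-DEVD-AMC in PIPES buffer pH 7.3 containing DTT. Fluorescence was read at 355/460 nm; 100 μM Ac-DEVD-CHO served as the negative control.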

Assay [7] has as its system K562. Put plainly: Induction of apoptosis in human K562 cells assessed as change in PUMA level up to 5 uM after 24 hrs by immunoblotting analysis. It counts as functional, cell-based. The procedure, abridged:
(§3)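 Cells were treated for 24 h, harvested directly into Laemmli sample buffer, and run on SDS-PAGE. Proteins were blotted to nitrocellulose, blocked, probed overnight with primary antibodies, then with peroxidase-linked secondaries. Bands were detected by ECL with a CCD camera. PCNA and tubulin served as loading references.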
On the technique in general: In western blotting, separated proteins are transferred to a membrane and probed.

Assay [8] has as its system HCT-116. Put plainly: Induction of apoptosis in human HCT116 cells assessed as change in BCL2 level up to 5 uM after 24 hrs by immunoblotting analysis. It counts as functional, cell-based. The procedure, abridged:
as §3

For assay [9], the target named is T1, CDK9/cyclin T1 (Homo sapiens) (UniProt O60563+P50750). Put plainly: Inhibition of CDK9/CyclinT1 in human ARN8 cells assessed as increase in p53-dependent transcriptional activity at 2 uM after 24 hrs by beta-galactosidase reporter gene assay. It counts as cell-based. In short, it runs like this: (§4)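 Arn-8 human melanoma cells stably carrying p53-responsive pRGCΔfoslacZ reporter; 24 h compound exposure, then permeabilized with 0.3% Triton X-100 for 15 min. 4-Methylumbelliferon-β-D-galactopyranoside added (80 μM final); fluorescence read at 355/460 nm (ex/em) after 1 h as β-galactosidase activity.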

The target in assay [10] is T1, CDK9/cyclin T1 (Homo sapiens). The experiment in a line: Inhibition of CDK9/CyclinT1 in human ARN8 cells assessed as increase in p53-dependent transcriptional activity after 24 hrs by beta-galactosidase reporter gene assay. The format is cell-based. The procedure, abridged: as §4
For assay [11] the target is unchanged. Put plainly: Inhibition of CDK9/CyclinT1 in human HCT116 cells assessed as increase in p53 expression at 1 to 5 uM after 24 hrs by immunoblotting analysis. The format is cell-based. The conditions noted are these: HCT-116. The procedure, abridged: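 Immunoblot: cells lysed by harvesting in Laemmli sample buffer, proteins run on SDS-PAGE, electroblotted to nitrocellulose, blocked, primary antibodies overnight, peroxidase-conjugated secondaries, ECL detection by CCD camera. Antibodies included anti-phospho RNA polymerase II (S2), anti-RNA polymerase II (ARNA-3), anti-p53 (DO-1), anti-p21waf1 (118), anti-PCNA.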

The subject of assay [12] is K562. The experiment in a line: Cell cycle arrest in human K562 cells assessed as accumulation at subG1 phase at 5 uM after 24 hrs by propidium iodide staining-based flow cytometric analysis (reference value: 2.4%). It counts as functional. In short, it runs like this: as §1
(In general: A flow cytometer gives signals particle by particle.)

The test system of assay [13] is K562. The experiment in a line: Cell cycle arrest in human K562 cells assessed as accumulation at S phase at 1 uM after 24 hrs by propidium iodide staining-based flow cytometric analysis (reference value: 38.8%). The format is functional. In short, it runs like this:
as §1

For assay [14], the system named is K562. The experiment in a line: Cell cycle arrest in human K562 cells assessed as accumulation at G1 phase at 0.2 uM after 24 hrs by propidium iodide staining-based flow cytometric analysis (reference value: 47.3%). It counts as functional. The procedure, abridged: as §1
The subject of assay [15] is HCT-116. Put plainly: Cell cycle arrest in human HCT116 cells assessed as accumulation at G2/M phase at 5 uM after 24 hrs by propidium iodide staining-based flow cytometric analysis (reference value: 19.6%). The format is functional. In short, it runs like this: as §1
The subject of assay [16] is HCT-116. The experiment in a line: Cell cycle arrest in human HCT116 cells assessed as accumulation at S phase at 1 uM after 24 hrs by propidium iodide staining-based flow cytometric analysis (reference value: 31.6%). The format is functional. The procedure, abridged: as §1

For `CC[C@@H](Nc1nc(NCc2cc(Cl)ccc2O)c2ncn(C(C)C)c2n1)C(C)O` (mixture of isomers), the Activity was determined as 23.4% in assay [1]; 10.9% in assay [12]; 39.8% in assay [13]; 34.7% in assay [14]; 37.9% in [15]; 28.8% in [16]. Further, the “Ratio IC50” value in assay [2] and in assay [3] was over 9 each time. For the same molecule, the IC50 (usually the concentration needed to halve the response being measured) was found to be 2300 nM in [4] and 13.1 nM in [5]. The result in assay [6] was Active. Moreover, the outcome in assay [7] and in assay [8] was inactive. Besides, the inhibition entry in assay [9] and in [11] was “Active” throughout. Besides, the inhibition entry in assay [10] was “Dose-dependent effect”.
